# Experimental data published in article PMC11157418 (Clinical and Translational Science, 2024).
# Where a SMILES comes first, the peptide text is derived from it. [ ]: non-standard residue; d: D form. Nva = CCC[C@H](N)C(=O)O
# Legend:
# CDAHFD-fed mice [1] = experiment: Hepatic fibrosis in CDAHF mouse model; assay type: in vivo, C57BL/6N mice; settings: 30 mg/kg daily oral; Figure 3a-c
# liver of CDAHFD-fed mice = experiment: Hepatic gene expression in CDAHF mouse model; assay type: in vivo, C57BL/6N mice; settings: RT-qPCR, 30 mg/kg oral
# CDAHFD-fed mice [2] = experiment: CDAHF diet-induced mouse model of MASH; assay type: in vivo, C57BL/6N mice; settings: 30 mg/kg/day oral dosing; Figure 2c-g
# How it was run: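 Male C57BL/6N mice, 8 weeks old, fed a choline-deficient, low-methionine high-fat diet (60 kcal% fat) for 12 weeks. From week 3, obeticholic acid 30 mg/kg was given daily by oral gavage in 0.5% CMC/0.01% Tween-80 for 9 weeks. Vehicle-treated chow-fed mice served as negative controls (n=10/group). End-of-treatment read-outs were serum ALT/AST by commercial kits, liver weight, hepatic TG and H&E NAS scoring.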
# [3] = test system: human induced pluripotent stem (iPS) cell-derived hepatocytes; experiment: LDH release cytotoxicity assay; assay type: cell-based; settings: ALY688 0.5 to 2000 nM, globular adiponectin 1 μg/mL; 4 and 24 h; Figure S1B
# How it was run: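 iPS cell-derived human hepatocytes were exposed to test compound at 0.5, 1, 100, 500, 1000, 1500 and 2000 nM, to globular adiponectin 1 μg/mL, or to H₂O₂ 500 μM for 4 and 24 h. Cytotoxicity was quantified as LDH release by kit per manufacturer. Experiments were repeated at least three times; mean ± SEM.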
# [4] = test system: mice with TAA-induced liver injury / CCl4-induced liver fibrosis; settings: cited from earlier work
# [5] = test system: human induced pluripotent stem (iPS) cell-derived hepatocytes; experiment: MTT cytotoxicity assay; assay type: cell-based; settings: ALY688 0.5 to 2000 nM, globular adiponectin 1 μg/mL; 4 and 24 h; Figure S1A
# How it was run: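 iPS cell-derived human hepatocytes were exposed to test compound at 0.5, 1, 100, 500, 1000, 1500 and 2000 nM, to globular adiponectin 1 μg/mL, or to H₂O₂ 500 μM for 4 and 24 h. Viability was quantified by MTT formazan per manufacturer. Experiments were repeated at least three times; mean ± SEM.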
# STAM mice = experiment: STAM; assay type: in vivo, C57BL/6N mice
# How it was run: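 Male C57BL/6N mice received 200 μg streptozotocin s.c. at 2 days after birth and were fed HFD (57 kcal% fat) from week 4 to week 9. From week 6 to week 9, mice received saline vehicle or test compound at 0.5 or 5 mg/kg/day, by daily s.c. injection or s.c. osmotic pump (0.25 μL/h); n=6/group. Read-outs were body weight during treatment, and terminal plasma ALT/AST (dry-chemistry analyser) and liver weight. Unpaired two-sided t-test.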
# [6] = Pharmacokinetic study after single s.c. injection; assay type: in vivo, Sprague-Dawley rats; settings: male, Sprague-Dawley, rat, plasma, sc, 10 mg/kg
# How it was run: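 Male adult Sprague–Dawley rats (two per cage, 22–24°C, 12-h light cycle) received a single s.c. dose of 10 mg/kg. Plasma peptide was measured by LC–MS/MS. PK parameters were computed with values below LLOQ set to zero.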
# [7] = cited from earlier work
# [8] = continuous infusion, high dose 5 mg/kg/day, vs control mice
half-life [6] [min],Structure (SMILES),Hepatic fibrosis by histological examination (CDAHFD-fed mice [1]),"Hepatic expression of fatty acid oxidation genes (Acot1, Acox1, Cyp4a12) (liver of CDAHFD-fed mice; Figure 4e)","Hepatic expression of fibrosis-related genes (Tgfβ, Col1a1, Timp1) (liver of CDAHFD-fed mice; Figure 4f)",Expression of MASH-induced inflammatory genes (liver of CDAHFD-fed mice; Figure 4g),Effect on alleviating MASH (CDAHFD-fed mice [2]),"Cytotoxicity, LDH release assay [3]",Effect against TAA-induced liver injury and CCl4-induced liver fibrosis [4],"Cytotoxicity, MTT assay [5]","Body weight during the treatment period (STAM mice; 0.5 or 5 mg/kg/day, daily s.c. or osmotic pump, Figure 1b)",Serum ALT level (STAM mice; [8]),Serum AST level (STAM mice; [8]),"Serum ALT and AST levels (STAM mice; daily s.c. injection, 0.5 or 5 mg/kg/day, vs vehicle)",Stability in mouse plasma [7]
,"CC[C@H]1[C@@H](O)[C@@H]2[C@H](CC[C@]3(C)[C@@H]([C@H](C)CCC(=O)O)CC[C@@H]23)[C@@]2(C)CC[C@@H](O)C[C@@H]12 [OCA, obeticholic acid]",protective effects against hepatic fibrosis,restored,"appeared to reduce the expression of most of these fibrotic genes, although without statistical significance",failed to reverse,did not show beneficial effects,,,,,,,,
27,CCC[C@H](NC(=O)[C@@H]1CCCN1C(=O)[C@@H](NC(=O)[C@H](N)CC(N)=O)[C@@H](C)CC)C(=O)N[C@@H](CC(C)C)C(=O)N[C@@H](Cc1ccc(O)cc1)C(=O)N[C@H](CO)C(=O)N[C@@H](Cc1ccccc1)C(=O)N[C@@H](C)C(=O)N[C@H](CO)C(N)=O [ALY688] (H-[dN]IP[Nva]LY[dS]FA[dS]-NH2; N-terminus and C-terminus assumed),,,,,,No toxicity,liver protective effects,No toxicity,did not induce change in body weight,slightly lower levels of ALT without statistical significance,significantly reduced,did not affect,good stability
